# Assay results as given in ChEMBL document CHEMBL1150273, “Aza-peptidyl Michael acceptors. A new class of potent and selective inhibitors of asparaginyl endopeptidases (legumains) from evolutionarily diverse pathogens” (J Med Chem, 2008).
# Active and inactive are the calls of the source. The rule behind the calls is not given here.
# What was measured:
# [1] = Inhibition of Ixodes ricinus AE expressed in Pichia pastoris after 20 mins
# In short: (§1)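 Recombinant AE zymogens expressed in Pichia pastoris; SmAE and TvAE1 autoactivated in 0.5 M sodium acetate, 4 mM DTT, pH 4.5, 37 °C, 3 h to overnight; IrAE used without activation. Buffer 0.1 M citrate phosphate, 4 mM DTT, pH 6.8 (SmAE, TvAE1) or pH 5.5 (IrAE). Inhibitor 2.0–0.0002 µM final, 20 min preincubation at room temperature; 10 µM final Cbz-Ala-Ala-Asn-AMC, 20 min; IC50 from RFU/min vs concentration.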
# [2] = Inhibition of Schistosoma mansoni AE expressed in Pichia pastoris after 20 mins; in short: as §1
# Schistosoma mansoni = experiment: Inhibition of Schistosoma mansoni AE assessed as ratio of pseudo-first-order inhibition rate constant to inhibitor concentration
# In short: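 Autoactivated recombinant SmAE added to six inhibitor concentrations (0–1 µM final) in 0.1 M citrate phosphate, 2 mM DTT, pH 6.8 with 20 µM Cbz-Ala-Ala-Asn-AMC; progress followed every 2 s for 30 min at 25 °C (ex 355, em 460 nm); kobs/[I] by nonlinear regression, corrected for substrate by factor 1.33.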
# Caspase-6 (Homo sapiens) = target: T1, Caspase-6 (Homo sapiens) (UniProt P55212); experiment: Inhibition of caspase 6 assessed as ratio of pseudo-first-order inhibition rate constant to inhibitor concentration
# T1 sequence (whole entry): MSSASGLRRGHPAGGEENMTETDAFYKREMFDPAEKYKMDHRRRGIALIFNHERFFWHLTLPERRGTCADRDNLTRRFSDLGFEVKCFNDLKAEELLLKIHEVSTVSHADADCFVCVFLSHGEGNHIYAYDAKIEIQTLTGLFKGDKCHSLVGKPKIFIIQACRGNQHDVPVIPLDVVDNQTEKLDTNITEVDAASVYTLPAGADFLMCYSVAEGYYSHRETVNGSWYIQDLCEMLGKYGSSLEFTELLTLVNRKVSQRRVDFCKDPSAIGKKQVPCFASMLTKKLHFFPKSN
# In short: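 Caspase-6 at 5 nM final, assayed in the same Pipes/NaCl/CHAPS/sucrose/DTT buffer, pH 7.2, 37 °C with Ac-Asp-Glu-Val-Asp-AMC by the progress curve method; inhibitor stocks 5 × 10^-3 to 2.42 × 10^-6 M in DMSO; rates corrected for substrate using KM 236.35 µM.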
# Papain (Carica papaya) = target: T2, Papain (Carica papaya) (UniProt P00784); experiment: Inhibition of papain assessed as ratio of pseudo-first-order inhibition rate constant to inhibitor concentration
# T2 sequence (whole entry): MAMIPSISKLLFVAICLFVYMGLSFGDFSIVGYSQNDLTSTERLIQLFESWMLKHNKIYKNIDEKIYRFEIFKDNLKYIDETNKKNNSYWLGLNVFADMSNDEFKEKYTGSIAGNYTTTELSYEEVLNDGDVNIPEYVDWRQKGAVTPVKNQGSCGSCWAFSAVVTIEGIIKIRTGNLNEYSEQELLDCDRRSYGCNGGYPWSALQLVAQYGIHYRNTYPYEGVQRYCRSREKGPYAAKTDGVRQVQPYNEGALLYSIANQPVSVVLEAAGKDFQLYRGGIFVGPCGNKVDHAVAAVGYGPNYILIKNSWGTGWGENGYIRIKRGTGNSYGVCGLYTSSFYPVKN
# In short: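 Papain, about 0.29 mg/mL, incubated with inhibitor in 50 mM Hepes, 2.5 mM DTT, 2.5 mM EDTA, pH 7.5; aliquots taken over time into 53.7 µM Cbz-Phe-Arg-pNA; p-nitroanilide release read at 405 nm at room temperature; pseudo-first-order inactivation kinetics.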
# [3] = target: Cathepsin B (Homo sapiens) (UniProt P07858); experiment: Inhibition of cathepsin B assessed as ratio of pseudo-first-order inhibition rate constant to inhibitor concentration
# [4] = Stability assessed as half life in citrate phosphate buffer at pH 6.8 in presence of dithiothreitol; assay type: physicochemical; conditions: citrate phosphate buffer with dithiothreitol
# [5] = Stability assessed as half life in citrate phosphate buffer at pH 5.8 in presence of dithiothreitol; assay type: physicochemical; conditions: citrate phosphate buffer with dithiothreitol
Activity (Caspase-6 (Homo sapiens)),Ratio (Papain (Carica papaya)),Activity [3],half-life [4],Activity (Papain (Carica papaya)),half-life [5],Ratio [3],Structure (SMILES),IC50 [1],IC50 [2],Ratio (Schistosoma mansoni)
inactive,1 M⁻¹ s⁻¹,inactive,17 min,,,,C[C@H](NC(=O)OCc1ccccc1)C(=O)N[C@@H](C)C(=O)NN(CC(N)=O)C(=O)/C=C/C(=O)N(Cc1ccccc1)Cc1ccccc1,450 nM,45 nM,5800 M⁻¹ s⁻¹
inactive,,inactive,20 min,inactive,376 min,,C[C@H](NC(=O)OCc1ccccc1)C(=O)N[C@@H](C)C(=O)NN(CC(N)=O)C(=O)/C=C/C(=O)N(C)Cc1ccccc1,< 1 nM,,
inactive,,inactive,,inactive,,,C[C@H](NC(=O)OCc1ccccc1)C(=O)N[C@@H](C)C(=O)NN(CC(N)=O)C(=O)/C=C/C(=O)N(C)Cc1cccc2ccccc12,5.5 nM,35 nM,16900 M⁻¹ s⁻¹
inactive,,,3.7 min,inactive,19 min,< 1 M⁻¹ s⁻¹,CCOC(=O)/C=C/C(=O)N(CC(N)=O)NC(=O)[C@H](C)NC(=O)[C@H](C)NC(=O)OCc1ccccc1,4.5 nM,31 nM,
